Compounds with a hit are over-represented: about 2.5% of the library has one in this group of screens.
MEKK2wt PB1 HTS – raises or lowers MEK5 binding to wildtype human MEKK2 PB1 domain | Q9Y2U5 | bead flow cytometry, Alexa488-MEK5 binding to MEKK2 WT; actives lie on both sides | binding response (% of control), % at 10 µM | 1.1% of 290,000 active | AID 1531; in the data active = binding response below about 67% or above about 130%
Rce1 inhib – inhibitors of yeast Ras-converting enzyme | Q03530 | yeast membranes, quenched prenylated peptide cleavage fluorescence | calls only | 0.27% of 290,000 active;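 active = fall in fluorescence gain of 50% or more versus controls, with final raw signal at or below 3038400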;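 also: plate controls were neutral control wells for no effect and wells lacking membranes for full effect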
T cell modulator – T cell immune modulation candidate. response (vesicle binding), % at 7 µM. 2C CD8+ T cell-vesicle binding, flow cytometry; stronger effect = lower value. 0.068% of 330,000 active. AID 2052;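 active = response, share of CD8 T cells binding vesicles, and their 90th percentile fluorescence all below set limits, cut at about 80% in these data, passing the limit was not always enough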;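 also: values below 100% mean blocked vesicle binding to the CD8+ T cells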
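incubation = binding step 1.5 h, 37 °C, antibody labelling 20 min, ice | test system = 2C mouse CD8+ T cells | read-out basis = percent CD8+ FL2 mean versus row control | controls = Peptide-free naked vesicles (low) and QL9 vesicles with 0.7% DMSO vehicle (high) | detection = flow cytometry of vesicle-bound cells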
UCH37 inh – human UCH37 deubiquitinating enzyme inhibition; 0.33% of 330,000 active; Q9Y5K5; purified proteasome/UCH37, Ub-AMC cleavage fluorescence; AID 588478; inhibition, % (no concentration beside the values);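 active = mean inhibition over replicate wells above about 20%, limit read from the data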;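 also: 0% = compound-free wells with enzyme and 100% = wells lacking proteasome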
Target sequence (Q9Y5K5 whole entry, looked up): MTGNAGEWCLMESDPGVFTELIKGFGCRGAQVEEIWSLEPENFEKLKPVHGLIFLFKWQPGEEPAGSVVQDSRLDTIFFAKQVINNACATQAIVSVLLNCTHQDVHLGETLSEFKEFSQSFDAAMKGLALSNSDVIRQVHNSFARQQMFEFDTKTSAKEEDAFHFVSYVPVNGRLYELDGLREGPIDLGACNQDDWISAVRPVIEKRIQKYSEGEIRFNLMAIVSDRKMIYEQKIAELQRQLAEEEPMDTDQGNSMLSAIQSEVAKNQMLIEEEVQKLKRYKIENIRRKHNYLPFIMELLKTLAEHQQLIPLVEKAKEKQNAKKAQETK
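Reagent: Ub-AMC substrate; assay system: Proteasome-associated human UCH37 deubiquitinase; controls: no-proteasome and no-compound wells; read-out: % inhibition of Ub-AMC cleavage fluorescence; timing: 30 min preincubation with enzyme, 25 min cleavage at room temperature; signal: AMC fluorescence from Ub-AMC cleavage, excitation 355 nm, emission 460 nm; buffer or medium: Tris-HCl pH 7.4 plus ovalbumin, ATP-MgCl2, DTT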
MEKK2mut PB1 HTS – signal of MEK5 binding to mutant human MEKK2 PB1 domain | percent response, % at 10 µM | bead flow cytometry, Alexa488-MEK5 binding to MEKK2 mutant | 0.35% of 290,000 active; in the data active = percent response above about 24%, passing the limit was not always enough
MEKK3 PB1 HTS – MEKK3-MEK5 PB1 interaction, increase or decrease; Q99759; bead-based flow cytometry, Alexa488-MEK5 binding to MEKK3; actives lie on both sides; 0 = blocked by unlabeled MEK5, 100 = vehicle; binding response (% of control), % at 10 µM; 1.4% of 290,000 active;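 active = binding response more than 3 SD above or below the average of its plate-row segment, actives on both sides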;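 also: Alexa488 bead fluorescence after subtracting the streptavidin-only scavenger bead signal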
MEKK2wt confirm – raises or lowers MEK5 binding to wildtype human MEKK2, retest; shares compounds with MEKK3 PB1 HTS; bead flow cytometry, Alexa488-MEK5 binding to MEKK2 WT; actives lie on both sides; binding response (% of control), % at 10 µM; 2.4% of 5,900 active; AID 1892; in the data active = binding response below about 16% or above about 210%; inactive = in between
MEKK2mut-MEK5 – signal of MEK5 binding to mutant human MEKK2, retest | shares compounds with MEKK3 PB1 HTS | bead flow cytometry, Alexa488-MEK5 binding to MEKK2 mutant | percent response, % at 10 µM | 2% of 5,900 active; in the data active = percent response mostly above about 71%, no sharp cut-off; inactive = mostly below about 38%;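 also: higher means compound restores mutant binding toward wildtype level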
MEKK3 confirm – MEKK3-MEK5 PB1 inhibition, single concentration confirmation. shares compounds with MEKK3 PB1 HTS. bead flow cytometry, Alexa488-MEK5 binding to MEKK3; stronger effect = lower value. binding response (% of control), % at 10 µM. 1.8% of 5,900 active;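 active = binding response below 72% of control, or above a set upper limit, though filed actives all read lower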;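 also: 100% = DMSO only wells and 0% = binding blocked by excess unlabeled MEK5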
* = called active by the depositor; i = inactive; · = not tested or not shown; [ ] = dose if it differs, or a comment.

SMILES	MEKK2wt PB1 HTS	Rce1 inhib	T cell modulator	UCH37 inh	MEKK2mut PB1 HTS	MEKK3 PB1 HTS	MEKK2wt confirm	MEKK2mut-MEK5	MEKK3 confirm
O=C(CN(c1ccc(Cl)c(C(F)(F)F)c1)S(=O)(=O)c1ccccc1)NN=Cc1cccc2c1OCCO2	·	·	·	0	·	·	·	·	·
CC1(C)Cc2cccc(OCC(O)CN3CCN(c4ccccn4)CC3)c2O1 (stereo not given)	127	i	·	3	9	127*	101	-5	101
O=C(COC(=O)CCC(NC(=O)OCc1ccccc1)C(=O)OCC(=O)Nc1ccccc1)Nc1ccccc1 (stereo not given)	113	i	253	1	1	152*	109	4	103
CCS/C(N)=N/N=Cc1cc(C)ccc1O	·	·	·	0	·	·	·	·	·
CS(=O)(=O)N(CC(=O)N1CCCCC1)c1ccc(Cl)c(C(F)(F)F)c1	71*[inhibitor]	i	302	6	2	97	98	0	101
Cc1ccc(C)c(OCC(=O)Nc2ccc(S(=O)(=O)Nc3ccccn3)cc2)c1	102	i	339	-1	-1	134*	108	4	105
C(=NC(N=Cc1ccco1)c1ccco1)c1ccco1 (stereo not given)	·	·	·	-34	·	·	·	·	·
Cc1ccc(S(=O)(=O)NCCCCCC(=O)N(C)C)cc1	77	i	624	2	-11	71*[inhibitor]	105	6	106
CCN(c1ccccc1)S(=O)(=O)c1cc(NC(=O)Nc2ccccc2C#N)ccc1Cl	108	i	0	-3	0	133*	106	3	102
Cc1ccc2nc(-c3ccc(NC(=S)NC4CC(C)(C)NC(C)(C)C4)cc3)sc2c1	235*	i	507	-34	74*	107	218*	90*	92
O=S(=O)(N=C(Nc1cc(N2CCOCC2)ncn1)c1ccc(F)cc1)c1ccccc1	·	·	·	-2	·	·	·	·	·
COc1cccc(-c2cc(C(=O)NN=Cc3cccc(OC)c3OC)c3ccccc3n2)c1	·	·	·	-4	·	·	·	·	·
COc1cccc(CNC(=O)CCCCCn2c(=S)[nH]c3ccc(N4CCOCC4)cc3c2=O)c1	105	i	271	-62	-1	130*	96	-7	98
COc1ccc(C(CCN2CCCCC2)c2c(OC)cc(OC)c3c(-c4ccccc4)cc(=O)oc23)cc1 (stereo not given)	182*	i	165	-3	26*	106	153	22	106
CC(=O)Nc1ccc(C(C)=NNC(=O)c2ccc(F)cc2)cc1	·	·	·	2	·	·	·	·	·
CCOC(=O)c1c(C)c(C(=O)Nc2ccc3c(c2)OCCO3)c(C)n1C	95	i	292	5	-5	94	·	·	·
Cn1cc(C2CC(c3ccccc3)=NN2C(=O)c2ccccc2)c2ccccc21 (stereo not given)	97	i	203	4	-2	90	·	·	·
C=C(C)C1CC=C(C)C(=NNC(=O)COc2cccc3ccccc23)C1 (stereo not given)	·	·	·	1	·	·	·	·	·
O=C(Nc1cccc(NS(=O)(=O)c2ccc(S(=O)(=O)NC3CC3)cc2)c1)c1ccccn1	114	·	320	1	5	124*	101	1	108
c1ccc(Nc2c(-c3ccco3)nc3ccccn23)cc1	98	i	315	·	-1	102	·	·	·
Cc1ccc2[nH]c(C)c(/C=N/Nc3nc4ccccc4s3)c2c1	138*	i	i	·	5	96	117	-2	96
CC1CN(c2ccc([N+](=O)[O-])c(NCCOc3ccccc3)c2)CC(C)N1 (stereo not given)	170*	i	258	9	18	109	140	22	107
O=C(Nc1ccc(OCC(=O)N2CCC(Cc3ccccc3)CC2)cc1)c1ccco1	74	i	196	0	-6	67*[inhibitor]	100	-3	101
CCc1n[nH]c2c1C(=NO)CC(C)(C)C2	·	·	·	-1	·	·	·	·	·
CCCN1/C(=C2/SC(=S)N(CC)C2=O)C=Cc2ccccc21	99	i	370	4	1	102	·	·	·
